Measurements gathered from unrelated publications.
Lines come from different studies, so protocols differ.
Target: Mitogen-activated protein kinase 13 (MAPK13, Homo sapiens, UniProt O15264)
Sequence (O15264 1-365, as in one of the studies): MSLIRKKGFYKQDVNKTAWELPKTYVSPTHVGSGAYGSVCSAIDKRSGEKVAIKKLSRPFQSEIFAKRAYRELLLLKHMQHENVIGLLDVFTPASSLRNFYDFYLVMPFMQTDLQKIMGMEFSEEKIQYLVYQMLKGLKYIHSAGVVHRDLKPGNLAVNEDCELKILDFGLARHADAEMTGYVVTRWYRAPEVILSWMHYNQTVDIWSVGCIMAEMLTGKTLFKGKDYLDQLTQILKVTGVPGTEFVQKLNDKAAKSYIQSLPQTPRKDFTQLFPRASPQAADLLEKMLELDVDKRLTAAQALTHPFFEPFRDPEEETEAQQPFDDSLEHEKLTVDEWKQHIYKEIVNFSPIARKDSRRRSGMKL

Cc1cnn2ncc(-c3ccnc(N(C)C)n3)c2c1 — remaining binding (binding; 1 µM): 100%
O=C(c1ccc(Nc2ncc(Cl)c(-c3cc4ccccc4s3)n2)cc1)N1CCC(N2CCCC2)CC1 — remaining binding (binding; competition with immobilised ligand; 1 µM): 100%
CN(C)c1ncc(F)c(-c2cnn3ncccc23)n1 — remaining binding (binding; 1 µM): 96%
O=C(c1ccc(Nc2ncc(Cl)c(-c3ccc(Cl)s3)n2)cc1)N1CCC(N2CCCC2)CC1 — remaining binding (binding; competition with immobilised ligand; 1 µM): 100%
COc1cnc(Nc2cccc(S(N)(=O)=O)c2)nc1N1CCN(c2ccccc2)C(=O)C1 — remaining binding (binding; competition with immobilised ligand; 1 µM): 95%
Cc1c[nH]c2nccc(Oc3c(F)cc(Nc4cc(Cl)nc(N)n4)cc3F)c12 — remaining binding (cell-free assay; competition with immobilised ligand; 0.1 µM): 89%
N[C@@H]1CCN(c2nccc(-c3cnn4ncccc34)n2)C1 — remaining binding (binding; 1 µM): 100%
CCN1CCN(Cc2ccc(C(=O)Nc3ccc(C)c(Oc4ccc5c(c4)CC(=O)N5)c3)cc2C(F)(F)F)CC1 — remaining binding (binding; competition with immobilised ligand; 1 µM): 100%
F[C@@H]1CCN(c2nccc(-c3cnn4ncccc34)n2)C1 — remaining binding (binding; 1 µM): 67%
CS(=O)(=O)N1CCCC(NC(=O)[C@H](CCC2CCCCC2)NC(=O)c2ccc(CNC(=O)c3cnc4ccccn34)cc2)C1 (stereo partly shown) — remaining binding (cell-free assay; competition with immobilised ligand; 0.1 µM): 100%
C[C@@H](c1ccc(-n2cnc3c(N)ncnc32)cc1)N1CCc2nn(C)c(Cc3ccccc3)c2C1=O — remaining binding (binding; competition with immobilised ligand; 0.1 µM): 83%
CN1CCN(c2cnc3c(C4CCN(C(=O)c5ccc(OC(F)(F)F)cc5N)CC4)ncnc3c2)CC1 — remaining binding (cell-free assay; competition with immobilised ligand; 1 µM): 100%
O=C(Nc1c[nH]nc1C(=O)NC1CCNCC1)c1cc(F)cc(F)c1 — remaining binding (binding; competition with immobilised ligand; 1 µM): 92%
CCS(=O)(=O)c1cc2cc(C[C@](O)(CC(C)(C)c3ccc(F)cc3C(N)=O)C(F)(F)F)[nH]c2cn1 — remaining binding (cell-free assay; competition with immobilised ligand; 1 µM): 100%
CN(CCCC(F)(F)F)c1nccc(-c2cnn3ncccc23)n1 — remaining binding (binding; 1 µM): 100%
O=C(NCCCN1CCOCC1)c1ccc(Nc2nccc(-c3cc4ccccc4s3)n2)cc1 — remaining binding (binding; competition with immobilised ligand; 1 µM): 100%
O=C(Nc1cnc(Oc2ccc(F)cc2)nc1)N1CCc2ncccc2[C@@H]1c1ccc(F)cc1 — remaining binding (cell-free assay; competition with immobilised ligand; 1 µM): 100%
CNC(=O)[C@@H]1CC[C@@H](n2c(-c3ccc4cnccc4c3)nc3ccc(C(=O)NCc4cccc(C(N)=O)c4)cc32)C1 — remaining binding (binding; competition with immobilised ligand; 1 µM): 100%
NS(=O)(=O)c1cc(NC(=O)C2(c3ccccc3Cl)CC2)ccc1Oc1cccc(Cl)c1 — remaining binding (cell-free assay; competition with immobilised ligand; 1 µM): 88%
COc1ncc2cc3ccccc3nc2c1C#N — remaining binding (cell-free assay; competition with immobilised ligand; 5 µM): 79%
C[C@@]1(Cc2ccc(C#N)cc2)C(=O)N(c2cc(Cl)cc(Cl)c2)c2ncc(C(=O)NC3(c4nc(C5CCC5)no4)CC3)n21 — remaining binding (cell-free assay; competition with immobilised ligand; 1 µM): 100%
C[C@@H]1CCN(c2nccc(-c3cnn4ncccc34)n2)C1 — remaining binding (binding; 1 µM): 93%
